Experimental data from ChEMBL document CHEMBL2069210, “D-ring modified novel isosteviol derivatives: design, synthesis and cytotoxic activity evaluation” (Bioorg Med Chem Lett, 2012).

How the values were obtained:
Type in all cases: functional, cell-based
[1] = Antiproliferative activity against human EC9706 cells after 72 hrs by MTT assay; conditions: EC9706, 72 h
Method in brief: (§1)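 Seeded at 5 × 10^3 cells/well and left 24 h. Medium then replaced with fresh medium holding compound over a range of concentrations, and cells incubated a further 72 h. 0.5 mg/mL MTT in PBS added for 4 h, formazan dissolved in DMSO, absorbance read at 562 nm. IC50 derived from percent inhibition across concentrations.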

[2] = Antiproliferative activity against human ECA109 cells after 72 hrs by MTT assay; conditions: ECa-109, 72 h; method in brief: as §1
PC-3 = experiment: Antiproliferative activity against human PC3 cells after 72 hrs by MTT assay; conditions: PC-3, 72 h; method in brief: as §1
HCT-116 = experiment: Antiproliferative activity against human HCT116 cells after 72 hrs by MTT assay; conditions: HCT-116, 72 h; method in brief: as §1

| Compound | IC50 (PC-3) [µM] | IC50 (HCT-116) [µM] | IC50 [1] [µM] | IC50 [2] [µM] |
| --- | --- | --- | --- | --- |
| CCOC(=O)[C@]1(C)CCC[C@@]2(C)[C@@H]3CC[C@@]4(C)C[C@]3(CC[C@@H]21)[C@@H](CN)[C@@H]4O | 15.3 | 12.2 | 4.01 | 5.02 |
| CCOC(=O)[C@]1(C)CCC[C@@]2(C)[C@@H]3CC[C@@]4(C)C[C@]3(CC[C@@H]21)[C@@H](O)[C@H]4NC(=S)Nc1cc(C(F)(F)F)cc(C(F)(F)F)c1 | 20.6 | 14.3 | 24.1 | 45.8 |
| CCOC(=O)[C@]1(C)CCC[C@@]2(C)[C@@H]3CC[C@@]4(C)C[C@]3(CC[C@@H]21)[C@@H](O)[C@H]4NC(=S)Nc1ccccc1 | > 100 | > 100 | > 100 | 72.3 |
| C[C@@]12CC[C@@H]3[C@@](CC[C@H]4[C@@]3(C)CCC[C@@]4(C)C(=O)O)(CC1=O)C2 [ISOSTEVIOL] | > 100 | > 100 | > 100 | > 100 |
| CCOC(=O)[C@]1(C)CCC[C@@]2(C)[C@@H]3CC[C@@]4(C)C[C@]3(CC[C@@H]21)[C@@H](O)[C@H]4O | 87.6 | > 100 | 52.1 | 90.3 |
| CCOC(=O)[C@]1(C)CCC[C@@]2(C)[C@@H]3CC[C@](C)(C#N)C[C@@]3(C=O)CC[C@@H]21 | > 100 | > 100 | > 100 | > 100 |
| CCOC(=O)[C@]1(C)CCC[C@@]2(C)[C@@H]3CC[C@@]4(C)C[C@]3(CC[C@@H]21)[C@H](C=O)[C@H]4O | > 100 | > 100 | 24.4 | 26.5 |
| CCOC(=O)[C@]1(C)CCC[C@@]2(C)[C@@H]3CC[C@@]4(C)C[C@]3(CC[C@@H]21)C(=O)[C@H]4NC(=S)Nc1cc(C(F)(F)F)cc(C(F)(F)F)c1 | > 100 | > 100 | > 100 | > 100 |
| CCOC(=O)[C@]1(C)CCC[C@@]2(C)[C@@H]3CC[C@](C)(C(=O)O)C[C@@]3(C(=O)O)CC[C@@H]21 | > 100 | > 100 | > 100 | > 100 |
| CCOC(=O)[C@]1(C)CCC[C@@]2(C)[C@@H]3CC[C@]4(C)C=C(C=O)[C@@]3(CC[C@@H]21)C4 | 40.3 | > 100 | > 100 | > 100 |
| CCOC(=O)[C@]1(C)CCC[C@@]2(C)[C@@H]3CC[C@@]4(C)C[C@]3(CC[C@@H]21)[C@H](CNC(C)=O)[C@H]4OC(C)=O | > 100 | > 100 | > 100 | > 100 |
| CCOC(=O)[C@]1(C)CCC[C@@]2(C)[C@@H]3CC[C@@]4(C)C[C@]3(CC[C@@H]21)[C@@H](O)[C@H]4NC(=O)[C@@H]1CCCN1 | > 100 | > 100 | 60.7 | 69.5 |
| CCOC(=O)[C@]1(C)CCC[C@@]2(C)[C@@H]3CC[C@@]4(C)C[C@]3(CC[C@@H]21)[C@H](CO)[C@H]4O | > 100 | > 100 | 91.6 | 43.3 |
| CCOC(=O)[C@]1(C)CCC[C@@]2(C)[C@@H]3CC[C@@]4(C)C[C@]3(CC[C@@H]21)C(=O)[C@H]4NC(=S)Nc1ccccc1 | > 100 | > 100 | > 100 | > 100 |
| CCOC(=O)[C@]1(C)CCC[C@@]2(C)[C@@H]3CC[C@@]4(C)C[C@]3(CC[C@@H]21)CC4=O | > 100 | > 100 | > 100 | > 100 |
| CCOC(=O)[C@]1(C)CCC[C@@]2(C)[C@@H]3CC[C@@]4(C)C[C@]3(CC[C@@H]21)[C@@H](O)[C@H]4N | 25.4 | 20.1 | 19.3 | 41.3 |
| CCOC(=O)[C@]1(C)CCC[C@@]2(C)[C@@H]3CC[C@@]4(C)C[C@]3(CC[C@@H]21)[C@H](C=O)[C@H]4N1CCCC1 | > 100 | > 100 | > 100 | 30.3 |
| CCOC(=O)[C@]1(C)CCC[C@@]2(C)[C@@H]3CC[C@@]4(C)C[C@]3(CC[C@@H]21)C(=O)[C@H]4NC(=O)[C@@H]1CCCN1 | > 100 | > 100 | > 100 | > 100 |
| CCOC(=O)[C@]1(C)CCC[C@@]2(C)[C@@H]3CC[C@@]4(C)C[C@]3(CC[C@@H]21)[C@H](/C=N/O)[C@H]4O | > 100 | > 100 | 56.6 | 17.9 |
| CCOC(=O)[C@]1(C)CCC[C@@]2(C)[C@@H]3CC[C@@]4(C)C[C@]3(CC[C@@H]21)C(=O)C4=O | > 100 | > 100 | > 100 | > 100 |
| CCOC(=O)[C@]1(C)CCC[C@@]2(C)[C@@H]3CC[C@@]4(C)C[C@]3(CC[C@@H]21)C[C@H]4O | > 100 | > 100 | > 100 | > 100 |
| CCOC(=O)[C@]1(C)CCC[C@@]2(C)[C@@H]3CC[C@@]4(C)C[C@]3(CC[C@@H]21)C(=O)OC4=O | > 100 | > 100 | > 100 | > 100 |
| CCOC(=O)[C@]1(C)CCC[C@@]2(C)[C@@H]3CC[C@@]4(C)C[C@]3(CC[C@@H]21)C(=O)/C4=N\O | > 100 | > 100 | > 100 | > 100 |

Further lines, with some results ahead:

| IC50 (PC-3) [µM] | IC50 (HCT-116) [µM] | Compound | IC50 [1] [µM] | IC50 [2] [µM] |
| --- | --- | --- | --- | --- |
| > 100 | > 100 | CCOC(=O)[C@]1(C)CCC[C@@]2(C)[C@@H]3CC[C@@]4(C)C[C@]3(CC[C@@H]21)C(Br)C4=O (some centres not stated) | > 100 | > 100 |
| > 100 | > 100 | CCOC(=O)[C@]1(C)CCC[C@@]2(C)[C@@H]3CC[C@@]4(C)C[C@]3(CC[C@@H]21)C(=O)[C@H]4NC(=S)Nc1cccc2ccccc12 | > 100 | > 100 |
| > 100 | > 100 | CCOC(=O)[C@]1(C)CCC[C@@]2(C)[C@@H]3CC[C@@]4(C)C[C@]3(CC[C@@H]21)C(=O)[C@H]4N | 97.2 | > 100 |
| > 100 | > 100 | C[C@]12CC[C@H]3[C@]4(C)CCC[C@@](C)(CO)[C@H]4CC[C@@]3(C1)[C@@H](O)/C2=N\O | > 100 | > 100 |
| > 100 | > 100 | CCOC(=O)[C@]1(C)CCC[C@@]2(C)[C@@H]3CC[C@@]4(C)C[C@]3(CC[C@@H]21)[C@@H](O)/C4=N\O | > 100 | > 100 |
| > 100 | > 100 | CCOC(=O)[C@]1(C)CCC[C@@]2(C)[C@@H]3CC[C@@]4(C)C[C@]3(CC[C@@H]21)[C@@H](O)[C@H]4NC(=S)Nc1cccc2ccccc12 | > 100 | 90.9 |
| > 100 | > 100 | CCOC(=O)[C@]1(C)CCC[C@@]2(C)[C@@H]3CC[C@](C)(C#N)C[C@@]3(C(=O)O)CC[C@@H]21 | > 100 | > 100 |
| > 100 | > 100 | CCOC(=O)[C@]1(C)CCC[C@@]2(C)[C@@H]3CC[C@@]4(C)C[C@]3(CC[C@@H]21)[C@H](CNC(C)=O)[C@H]4O | 21.2 | 13.3 |
| > 100 | > 100 | CCOC(=O)[C@]1(C)CCC[C@@]2(C)[C@@H]3CC[C@](C)(C(N)=O)C[C@@]3(C(=O)O)CC[C@@H]21 | > 100 | > 100 |
| > 100 | > 100 | CCOC(=O)[C@]1(C)CCC[C@@]2(C)[C@@H]3CC[C@@]4(C)C[C@]3(CC[C@@H]21)C(=O)[C@H]4O | > 100 | > 100 |
